In ChEMBL document CHEMBL1147738, “Potent and selective mitogen-activated protein kinase kinase (MEK) 1,2 inhibitors. 1. 4-(4-bromo-2-fluorophenylamino)-1- methylpyridin-2(1H)-ones” (J Med Chem, 2006):

Legend:
Malme-3M [1] = test: Inhibition of cellular viability of Malme-3M cells; type: functional, Homo sapiens
Malme-3M [2] = test: Inhibition of basal ERK phosphorylation in Malme-3M cells; type: functional, Homo sapiens
[3] = target: Mitogen-activated protein kinase 8 (Homo sapiens) (UniProt P45983); test: Inhibition of JNK/SAPK1c at 10 uM
Sequence of Mitogen-activated protein kinase 8 (Homo sapiens) (P45983 whole entry): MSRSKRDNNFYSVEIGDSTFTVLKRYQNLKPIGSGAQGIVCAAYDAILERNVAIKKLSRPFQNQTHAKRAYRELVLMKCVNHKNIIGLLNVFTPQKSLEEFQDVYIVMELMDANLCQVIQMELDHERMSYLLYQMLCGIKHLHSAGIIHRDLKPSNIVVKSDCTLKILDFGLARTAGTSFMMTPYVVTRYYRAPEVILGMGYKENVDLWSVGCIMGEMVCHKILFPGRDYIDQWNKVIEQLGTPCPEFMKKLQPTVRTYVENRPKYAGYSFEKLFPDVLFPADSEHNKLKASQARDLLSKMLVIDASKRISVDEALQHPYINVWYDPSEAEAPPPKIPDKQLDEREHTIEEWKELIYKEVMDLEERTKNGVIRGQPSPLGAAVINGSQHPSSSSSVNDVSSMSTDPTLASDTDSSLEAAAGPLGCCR
Summary of the method: (§1)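 Kinase panel run at Upstate (Dundee). Each compound was tested at 10 µM against each enzyme and reported as % inhibition.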

[4] = target: T1, Serine/threonine-protein kinase Chk1 (Homo sapiens) (UniProt O14757); test: Inhibition of CHK1 at 10 uM; summary of the method: as §1
T1 sequence (whole entry): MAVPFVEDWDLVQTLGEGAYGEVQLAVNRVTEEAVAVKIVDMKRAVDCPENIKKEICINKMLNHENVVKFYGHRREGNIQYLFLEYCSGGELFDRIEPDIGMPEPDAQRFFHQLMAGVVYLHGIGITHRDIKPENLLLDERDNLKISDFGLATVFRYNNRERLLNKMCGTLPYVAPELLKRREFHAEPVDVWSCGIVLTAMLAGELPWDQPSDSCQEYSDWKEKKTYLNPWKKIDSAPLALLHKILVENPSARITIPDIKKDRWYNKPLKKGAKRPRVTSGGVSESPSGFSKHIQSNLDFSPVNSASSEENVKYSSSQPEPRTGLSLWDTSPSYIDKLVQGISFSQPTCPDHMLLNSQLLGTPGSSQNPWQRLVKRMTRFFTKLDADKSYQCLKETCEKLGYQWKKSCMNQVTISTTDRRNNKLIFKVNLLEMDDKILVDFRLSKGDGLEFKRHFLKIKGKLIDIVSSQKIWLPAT

Rattus norvegicus [5] = test: AUC in rat at 10 mg/kg, po; type: ADME, organism-based, Sprague-Dawley, Plasma; parameters: dose 10 mg/kg, route oral; settings: in vivo
Summary of the method: (§2)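 Male Sprague Dawley rats (6-10 weeks) were given 10 mg/kg by oral gavage (2 mg/mL in 1% CMC/0.5% Tween 80, 5 mL/kg). Tail-vein EDTA blood was drawn at 15 and 30 min and 1, 2, 4, 8, 12, 24, 48, 72 h. Plasma was quantified by LC/MS/MS after methanol precipitation. Parameters came from non-compartmental analysis.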

[6] = target: Ribosomal protein S6 kinase alpha-5 (Homo sapiens) (UniProt O75582); test: Inhibition of MSK1 at 10 uM; summary of the method: as §1
Sequence of Ribosomal protein S6 kinase alpha-5 (Homo sapiens) (O75582 whole entry, looked up): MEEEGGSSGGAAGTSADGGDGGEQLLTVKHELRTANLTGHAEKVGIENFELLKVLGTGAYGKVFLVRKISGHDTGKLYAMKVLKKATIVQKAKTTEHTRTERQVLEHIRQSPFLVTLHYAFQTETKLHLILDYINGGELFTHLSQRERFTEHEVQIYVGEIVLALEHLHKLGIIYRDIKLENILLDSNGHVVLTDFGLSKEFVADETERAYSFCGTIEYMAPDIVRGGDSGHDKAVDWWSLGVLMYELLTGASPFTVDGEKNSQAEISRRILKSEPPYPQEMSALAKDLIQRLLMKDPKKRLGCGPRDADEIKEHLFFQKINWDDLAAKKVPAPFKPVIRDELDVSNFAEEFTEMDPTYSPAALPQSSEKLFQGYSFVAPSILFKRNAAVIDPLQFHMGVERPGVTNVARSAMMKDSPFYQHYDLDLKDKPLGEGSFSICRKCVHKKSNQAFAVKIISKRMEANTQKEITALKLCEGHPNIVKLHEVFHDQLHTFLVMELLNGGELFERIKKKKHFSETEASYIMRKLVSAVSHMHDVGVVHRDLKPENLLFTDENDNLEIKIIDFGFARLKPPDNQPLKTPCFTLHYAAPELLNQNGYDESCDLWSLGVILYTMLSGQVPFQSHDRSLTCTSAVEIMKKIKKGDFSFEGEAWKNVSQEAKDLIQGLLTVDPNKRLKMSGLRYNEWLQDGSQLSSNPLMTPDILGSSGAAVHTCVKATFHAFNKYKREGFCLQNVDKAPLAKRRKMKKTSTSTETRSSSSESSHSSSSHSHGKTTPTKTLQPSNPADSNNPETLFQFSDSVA

[7] = target: Mitogen-activated protein kinase 14 (Homo sapiens) (UniProt Q16539); test: Inhibition of SAPK2a/p38 at 10 uM; summary of the method: as §1
Sequence of Mitogen-activated protein kinase 14 (Homo sapiens) (Q16539 whole entry): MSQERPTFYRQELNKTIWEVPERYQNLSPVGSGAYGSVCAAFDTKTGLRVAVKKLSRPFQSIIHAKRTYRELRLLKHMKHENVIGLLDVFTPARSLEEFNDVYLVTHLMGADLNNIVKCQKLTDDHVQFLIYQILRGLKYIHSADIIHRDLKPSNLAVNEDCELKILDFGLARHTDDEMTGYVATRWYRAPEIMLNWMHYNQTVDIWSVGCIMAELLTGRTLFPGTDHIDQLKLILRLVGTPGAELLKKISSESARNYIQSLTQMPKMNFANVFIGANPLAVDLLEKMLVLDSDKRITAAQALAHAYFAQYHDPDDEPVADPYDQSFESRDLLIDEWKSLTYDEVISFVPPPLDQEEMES

[8] = target: Tyrosine-protein kinase Lck (Homo sapiens) (UniProt P06239); test: Inhibition of LCK at 10 uM; summary of the method: as §1
[9] = target: Mitogen-activated protein kinase 1 (Homo sapiens) (UniProt P28482); test: Inhibition of MAPK2/ERK2 at 10 uM; summary of the method: as §1
[10] = target: Dual specificity tyrosine-phosphorylation-regulated kinase 1A (Homo sapiens) (UniProt Q13627); test: Inhibition of DYRK1a at 10 uM; summary of the method: as §1
[11] = target: cAMP-dependent protein kinase (PKA) (Homo sapiens) (UniProt P22694+P17612+P22612); test: Inhibition of PKA at 10 uM; type: protein assay; summary of the method: as §1
[12] = Volume of distribution in rat; type: ADME, organism-based; settings: Sprague-Dawley, in vivo, read-out: Vdss
Summary of the method: (§3)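 Male Sprague Dawley rats (6-10 weeks) received IV 1 mg/kg (10% DMSO/90% saline) and PO 10 mg/kg (1% CMC/0.5% Tween 80). Serial tail-vein plasma was taken up to 24 h (IV) or 72 h (PO) and analysed by LC/MS/MS (9 ng/mL to 20 µg/mL). Parameters were calculated non-compartmentally.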

[13] = target: RAC-alpha serine/threonine-protein kinase (Homo sapiens) (UniProt P31749); test: Inhibition of PKBa at 10 uM; summary of the method: as §1
[14] = target: Mitogen-activated protein kinase 11 (Homo sapiens) (UniProt Q15759); test: Inhibition of SAPK2b/p38--beta-2 at 10 uM; summary of the method: as §1
[15] = target: T2, Lymphokine-activated killer T-cell-originated protein kinase (Homo sapiens) (UniProt Q96KB5); test: Inhibition of PBK at 10 uM; summary of the method: as §1
T2 sequence (whole entry): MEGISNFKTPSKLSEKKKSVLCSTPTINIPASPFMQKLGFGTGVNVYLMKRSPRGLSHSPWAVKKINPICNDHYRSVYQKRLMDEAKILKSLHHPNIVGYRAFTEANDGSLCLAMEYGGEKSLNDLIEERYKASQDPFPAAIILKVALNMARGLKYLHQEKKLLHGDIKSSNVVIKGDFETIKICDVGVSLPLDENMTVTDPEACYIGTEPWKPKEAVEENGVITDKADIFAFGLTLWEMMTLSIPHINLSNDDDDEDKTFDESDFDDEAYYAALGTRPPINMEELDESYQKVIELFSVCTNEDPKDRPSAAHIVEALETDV

[16] = target: Protein kinase C alpha type (Homo sapiens) (UniProt P17252); test: Inhibition of PKCa at 10 uM; summary of the method: as §1
[17] = Half life in rat at 1 mg/kg, iv; type: ADME, organism-based; parameters: dose 1 mg/kg, route intravenous; settings: Sprague-Dawley, in vivo
Summary of the method: (§4)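 Male Sprague Dawley rats (6-10 weeks), fed ad lib, dosed IV at 1 mg/kg (1 mg/mL in 10% DMSO/90% normal saline, 1 mL/kg). Tail-vein EDTA blood sampled 1, 5, 15, 30 min and 1, 2, 4, 8, 12, 24 h. Plasma analysed by LC/MS/MS after methanol protein precipitation, range 9 ng/mL to 20 µg/mL. Parameters derived by non-compartmental analysis.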

[18] = target: Glycogen synthase kinase-3 beta (Homo sapiens) (UniProt P49841); test: Inhibition of GSK3b at 10 uM; summary of the method: as §1
Sequence of Glycogen synthase kinase-3 beta (Homo sapiens) (P49841 whole entry, looked up): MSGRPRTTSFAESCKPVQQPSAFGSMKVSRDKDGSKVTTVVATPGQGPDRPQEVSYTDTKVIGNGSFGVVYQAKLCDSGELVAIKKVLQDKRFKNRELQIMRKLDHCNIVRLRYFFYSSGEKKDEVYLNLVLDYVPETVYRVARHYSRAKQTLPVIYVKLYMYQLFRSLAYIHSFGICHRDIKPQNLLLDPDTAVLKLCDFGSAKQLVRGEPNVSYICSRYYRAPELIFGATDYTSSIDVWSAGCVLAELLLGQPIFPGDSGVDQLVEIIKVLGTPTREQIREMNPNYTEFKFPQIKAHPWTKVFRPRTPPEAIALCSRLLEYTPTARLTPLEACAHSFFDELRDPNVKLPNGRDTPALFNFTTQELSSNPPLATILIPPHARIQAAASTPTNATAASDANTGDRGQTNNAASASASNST

[19] = target: Ribosomal protein S6 kinase alpha-1 (Homo sapiens) (UniProt Q15418); test: Inhibition of MAPKAP-K1a at 10 uM; summary of the method: as §1
Sequence of Ribosomal protein S6 kinase alpha-1 (Homo sapiens) (Q15418 whole entry): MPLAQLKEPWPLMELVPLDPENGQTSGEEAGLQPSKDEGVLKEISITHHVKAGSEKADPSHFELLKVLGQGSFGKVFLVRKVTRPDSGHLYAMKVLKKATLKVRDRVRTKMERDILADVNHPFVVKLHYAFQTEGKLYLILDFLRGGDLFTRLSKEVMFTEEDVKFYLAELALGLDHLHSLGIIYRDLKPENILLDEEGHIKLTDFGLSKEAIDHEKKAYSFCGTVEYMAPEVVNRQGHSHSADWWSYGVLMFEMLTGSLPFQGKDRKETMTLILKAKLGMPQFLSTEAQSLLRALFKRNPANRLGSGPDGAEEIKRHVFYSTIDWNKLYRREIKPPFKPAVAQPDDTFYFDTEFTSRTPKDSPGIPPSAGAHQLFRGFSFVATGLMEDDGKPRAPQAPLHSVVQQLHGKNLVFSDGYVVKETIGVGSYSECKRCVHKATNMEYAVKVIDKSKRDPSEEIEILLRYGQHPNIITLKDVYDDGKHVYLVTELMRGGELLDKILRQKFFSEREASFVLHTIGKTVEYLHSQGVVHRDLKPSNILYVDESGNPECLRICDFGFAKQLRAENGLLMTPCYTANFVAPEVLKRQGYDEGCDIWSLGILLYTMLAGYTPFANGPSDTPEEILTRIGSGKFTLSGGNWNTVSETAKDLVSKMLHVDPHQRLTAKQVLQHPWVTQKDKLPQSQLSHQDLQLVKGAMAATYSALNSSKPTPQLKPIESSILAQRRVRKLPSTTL

Rattus norvegicus [20] = test: AUC in rat at 1 mg/kg, iv; type: ADME, organism-based, Sprague-Dawley, Plasma; parameters: dose 1 mg/kg, route intravenous; settings: in vivo; summary of the method: as §4
[21] = Half life in rat at 10 mg/kg, po; type: ADME, organism-based; parameters: dose 10 mg/kg, route oral; settings: Sprague-Dawley, in vivo; summary of the method: as §2
[22] = target: MAP kinase-activated protein kinase 2 (Homo sapiens) (UniProt P49137); test: Inhibition of MAPKAP-K2 at 10 uM; summary of the method: as §1
[23] = target: Casein kinase II (Homo sapiens) (UniProt P67870+P68400+P19784); test: Inhibition of CK2 at 10 uM; type: protein-complex assay; summary of the method: as §1
[24] = target: AMP-activated protein kinase, AMPK (Homo sapiens) (UniProt P54646+O43741+P54619+Q9UGJ0+Q9Y478+Q13131+Q9UGI9); test: Inhibition of AMPK at 10 uM; type: protein-complex assay; summary of the method: as §1
[25] = target: T3, MAP kinase-activated protein kinase 5 (Homo sapiens) (UniProt Q8IW41); test: Inhibition of PRAK at 10 uM; summary of the method: as §1
T3 sequence (whole entry): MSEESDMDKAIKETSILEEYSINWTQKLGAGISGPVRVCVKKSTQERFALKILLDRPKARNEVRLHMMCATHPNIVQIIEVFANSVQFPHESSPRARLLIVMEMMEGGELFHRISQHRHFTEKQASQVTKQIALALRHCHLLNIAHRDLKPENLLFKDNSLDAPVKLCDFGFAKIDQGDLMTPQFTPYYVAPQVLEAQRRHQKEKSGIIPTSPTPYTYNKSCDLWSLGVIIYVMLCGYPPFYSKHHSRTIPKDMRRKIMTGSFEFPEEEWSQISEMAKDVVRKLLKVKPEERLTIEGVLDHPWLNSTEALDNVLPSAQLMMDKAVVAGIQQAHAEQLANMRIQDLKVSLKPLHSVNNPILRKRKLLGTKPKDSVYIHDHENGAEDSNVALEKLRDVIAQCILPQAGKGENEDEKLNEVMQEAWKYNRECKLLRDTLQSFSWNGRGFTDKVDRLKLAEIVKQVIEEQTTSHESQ

[26] = Oral bioavailability in rat; type: ADME, organism-based; settings: Sprague-Dawley, in vivo; summary of the method: as §3
[27] = target: Ribosomal protein S6 kinase (P70S6K) (Homo sapiens) (UniProt Q9UBS0+P23443); test: Inhibition of p70 S6K at 10 uM; type: protein-complex assay; summary of the method: as §1
[28] = target: Rho-associated protein kinase 2 (Homo sapiens) (UniProt O75116); test: Inhibition of ROCK 2 at 10 uM; summary of the method: as §1
Sequence of Rho-associated protein kinase 2 (Homo sapiens) (O75116 whole entry, looked up): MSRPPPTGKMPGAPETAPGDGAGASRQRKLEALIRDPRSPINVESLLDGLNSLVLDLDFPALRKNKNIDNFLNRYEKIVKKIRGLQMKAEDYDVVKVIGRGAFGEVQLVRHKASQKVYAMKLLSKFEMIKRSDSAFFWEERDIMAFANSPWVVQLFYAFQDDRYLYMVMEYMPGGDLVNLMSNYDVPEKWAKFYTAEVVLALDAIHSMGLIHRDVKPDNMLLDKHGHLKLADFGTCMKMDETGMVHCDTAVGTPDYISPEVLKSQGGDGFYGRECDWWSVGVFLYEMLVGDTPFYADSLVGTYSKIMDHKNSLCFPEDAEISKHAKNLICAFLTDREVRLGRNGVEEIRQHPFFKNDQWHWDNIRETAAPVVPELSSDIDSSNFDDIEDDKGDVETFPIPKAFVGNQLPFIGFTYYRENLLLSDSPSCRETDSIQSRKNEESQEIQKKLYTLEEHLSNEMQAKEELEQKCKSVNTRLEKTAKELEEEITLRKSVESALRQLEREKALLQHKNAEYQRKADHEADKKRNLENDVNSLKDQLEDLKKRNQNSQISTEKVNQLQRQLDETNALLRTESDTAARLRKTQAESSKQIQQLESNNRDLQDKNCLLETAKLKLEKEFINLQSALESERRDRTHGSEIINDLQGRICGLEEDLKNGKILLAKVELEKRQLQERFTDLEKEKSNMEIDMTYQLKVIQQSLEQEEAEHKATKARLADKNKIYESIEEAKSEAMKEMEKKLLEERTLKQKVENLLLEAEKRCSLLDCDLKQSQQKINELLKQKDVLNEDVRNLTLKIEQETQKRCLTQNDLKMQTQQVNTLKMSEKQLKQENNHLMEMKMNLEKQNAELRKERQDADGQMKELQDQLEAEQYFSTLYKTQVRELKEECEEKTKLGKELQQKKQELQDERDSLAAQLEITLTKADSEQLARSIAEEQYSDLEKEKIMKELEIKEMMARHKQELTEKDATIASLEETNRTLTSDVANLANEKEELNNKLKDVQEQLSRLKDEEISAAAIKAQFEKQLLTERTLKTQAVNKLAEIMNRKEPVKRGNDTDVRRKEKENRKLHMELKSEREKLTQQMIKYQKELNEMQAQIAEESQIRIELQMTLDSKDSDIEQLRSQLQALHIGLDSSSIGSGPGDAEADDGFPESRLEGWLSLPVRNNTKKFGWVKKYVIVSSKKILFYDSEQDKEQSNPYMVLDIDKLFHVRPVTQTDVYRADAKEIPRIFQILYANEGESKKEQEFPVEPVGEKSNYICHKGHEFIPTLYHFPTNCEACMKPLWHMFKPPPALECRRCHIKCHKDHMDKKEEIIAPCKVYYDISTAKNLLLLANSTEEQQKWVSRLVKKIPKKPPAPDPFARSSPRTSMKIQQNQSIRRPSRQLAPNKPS

[29] = Clearance in presence of human hepatocytes; type: ADME, cell-based, Liver, Hepatocyte
Summary of the method: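 Human hepatocytes (fresh or cryopreserved) diluted to 2 x 10⁶ viable cells/mL in supplemented Krebs-Henseleit buffer pH 7.3, mixed 1:1 with 2 µM compound working solution. Incubated at 37 °C, 5% CO₂, duplicates, one plate per timepoint. Quenched with labetalol internal standard and centrifuged; compound remaining measured by LC-MS/MS (ESI+, MRM).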

[30] = Clearance in rat; type: ADME, organism-based; settings: Sprague-Dawley, in vivo; summary of the method: as §3
[31] = target: Cyclin-dependent kinase 2/cyclin A (Homo sapiens) (UniProt P24941+P20248+P78396); test: Inhibition of CDK2/cyclin A at 10 uM; type: protein-complex assay; summary of the method: as §1

Work on `Cn1cc(C(=O)NOCCO)c(Nc2ccc(Br)cc2F)c(F)c1=O` yielded an Activity (Malme-3M [1]) of 115 nM and an Activity (Malme-3M [2]) of 22 nM.

Compound `Cn1cc(C(=O)NOCCO)c(Nc2ccc(Br)cc2F)cc1=O` has an Activity (Malme-3M [1]) of 460 nM and an Activity (Malme-3M [2]) of 73 nM.

For `Cn1cc(C(=O)O)c(Nc2ccc(Br)cc2F)c(F)c1=O`, the Activity (Malme-3M [1]) was >5000 nM and the Activity (Malme-3M [2]) was >10000 nM.

With `Cn1cc(C(=O)NO)c(Nc2ccc(Br)cc2F)c(F)c1=O` the Activity (Malme-3M [1]) was 860 nM and the Activity (Malme-3M [2]) was 18 nM.

With `Cn1cc(C(=O)NCC2CC2)c(Nc2ccc(Br)cc2F)c(F)c1=O` the Activity (Malme-3M [1]) was >5000 nM and the Activity (Malme-3M [2]) was 1206 nM.

In the case of `CCONC(=O)c1cn(C)c(=O)c(F)c1Nc1ccc(Br)cc1F`, the inhibition [3] is reported as 15%, the inhibition [4] is reported as 13% and the AUC (Rattus norvegicus [5]) is reported as 138000 ng·h/mL. It also gave an inhibition [6] of 7%, an inhibition [7] of 10% and an inhibition [8] of 19%. The inhibition [9] was 7%, the inhibition [10] was 12% and the inhibition [11] was 14%. It also gave a Vd [12] of 0.4 L/kg, an inhibition [13] of 6% and an inhibition [14] of 9%. For the same compound, the inhibition [15] was -1%, the inhibition [16] was 6% and the half-life [17] was 6 h. The inhibition [18] was 21%, the inhibition [19] was 6% and the AUC (Rattus norvegicus [20]) was 24100 ng·h/mL. The half-life [21] was 12 h, the inhibition [22] was 15% and the inhibition [23] was 4%. For the same compound, the inhibition [24] was 8%, the inhibition [25] was 18% and the bioavailability [26] was 58%. For the same compound, the inhibition [27] was 13%, the inhibition [28] was 4% and the CLhep predicted [29] was 2 mL/min/kg. It also gave a clearance [30] of 0.7 mL/min/kg and an inhibition [31] of 25%.

Compound `Cn1cc(C(=O)NOCC2CC2)c(Nc2ccc(Br)cc2F)c(Cl)c1=O` has an Activity (Malme-3M [1]) of 195 nM and an Activity (Malme-3M [2]) of 27 nM.

Compound `CNC(=O)c1cn(C)c(=O)c(F)c1Nc1ccc(Br)cc1F` has an Activity (Malme-3M [1]) of 405 nM and an Activity (Malme-3M [2]) of 68 nM.
